Measured values from PMC6423489 (Heliyon, 2019).
Where two headings read alike, the source gives them in different places.

Assays:
[1] = test system: human peripheral lymphocytes; test: In vitro micronucleus; type: cell-based; details: 72 h incubation
Method in brief: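 Whole blood from 3 healthy non-smoking donors (25–30 y) was treated with test compound at 0.5, 1.0 or 2.0 μg/mL in 2% DMSO for 72 h. Controls were distilled water, 2% DMSO and 10 mM EMS. Cytochalasin-B was added at 48 h and smears were Giemsa-stained. NDI was scored from 1000 cells and MN from 1000 binucleated cells per repeat, 3 donors, ANOVA.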

[2] = test system: human peripheral lymphocytes; details: compared to the control group; ref Gomez-Arroyo et al. (1987); cited from earlier work
human lymphocytes = details: 100 and 200 μg/mL; ref Ündeğer and Başaran (2005); cited from earlier work
Saccharomyces cerevisia = details: ref Mohn, 1973; Bianchi et al., 1994; cited from earlier work
Escherichia coli = details: ref Mohn, 1973; Bianchi et al., 1994; cited from earlier work
Salmonella typhimurium = details: ref Mohn, 1973, Bianchi et al., 1994, cited from earlier work
[3] = 10mM, 3000 binucleated cells counted

| Compound | MN within binucleat (1) ([1]; 0.5 μg/mL, 3000 binucleated cells counted) | %MN±S.E. ([1]; 0.5 μg/mL, compared with DMSO) [%] | NDI±S.E. ([1]; 0.5 μg/mL, compared with DMSO) | MN within binucleat (1) ([1]; 1.0 μg/mL, 3000 binucleated cells counted) | %MN±S.E. ([1]; 1.0 μg/mL, compared with DMSO) [%] | NDI±S.E. ([1]; 1.0 μg/mL, compared with DMSO) | MN within binucleat (1) ([1]; 2.0 μg/mL, 3000 binucleated cells counted) | %MN±S.E. ([1]; 2.0 μg/mL, compared with DMSO) [%] | sister chromatid exchanges [2] | DNA damage (human lymphocytes) | mutagenicity (Saccharomyces cerevisia) | mutagenicity (Escherichia coli) | mutagenicity (Salmonella typhimurium; strain TA 100) | mutagenicity (Salmonella typhimurium; strains TA 1535, TA 1537, TA 1538, TA 98 and TA 102) | MN within binucleat (1) [1, 3] | MN within binucleat (2) [1, 3] | MN within binucleat (3) [1, 3] | %MN±S.E. ([1]; 10mM, compared with distilled water) [%] |
| --- | --- | --- | --- | --- | --- | --- | --- | --- | --- | --- | --- | --- | --- | --- | --- | --- | --- | --- |
| CNC(=O)CSP(=S)(OC)OC [DIM] | 27 | 0.90 ± 0.72 | 1.54 ± 0.20 | 29 | 0.97 ± 0.63 | 1.54 ± 0.23 | 63 | 2.10 ± 0.13 | increased sister chromatid exchanges | significantly increased DNA damage | mutagenic | mutagenic | mutagenic | non-mutagenic | – | – | – | – |
| COP(=S)(OC)Oc1ccc([N+](=O)[O-])cc1 [methyl parathion] | – | – | – | – | – | – | – | – | increased sister chromatid exchanges | significantly increased DNA damage | – | – | – | – | – | – | – | – |
| CCOS(C)(=O)=O [EMS, ethyl methanesulfonate, reference compound] | – | – | – | – | – | – | – | – | – | – | – | – | – | – | 107 | 16 | 10 | 5.63 ± 1.60 |
